Tests used:
Cricetinae gen. sp. [1] = assay: Percent suppression of parasitaemia was measured in vivo against Visceral Leishmania donovani in hamsters at 208 mg/kg of dosage level.; assay type: functional
How it was run: (§1)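 Hamsters, six per group, infected intracardially with 1.0×10^7 L. donovani Khartoum amastigotes from donor hamster spleens. Dosed intramuscularly for 4 consecutive days starting day 3 post-infection and screened blind. On day 7 the animals were sacrificed and total parasite number per liver was counted. Result expressed as % suppression of parasitemia.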

Cricetinae gen. sp. [2] = assay: Percent suppression of parasitaemia was measured in vivo against Visceral Leishmania donovani in hamsters at 52 mg/kg of dosage level.; assay type: functional; how it was run: as §1
[3] = Partition coefficient (logP); assay type: physicochemical; settings: octanol/water
Leishmania donovani [4] = assay: In vitro inhibition of Leishmania donovani parasite; assay type: functional, organism-based
How it was run: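 L. donovani MHOM/SD/62/1S-CL2D axenic amastigote-like forms, seeded at 10^6 cells/mL in amastigote medium with or without drug (DMSO at most 1.25% v/v). Incubated 72 h at 37 °C, humid 5% CO2. A tetrazolium-type Cell Titer reagent was then added for a further 8–12 h and absorbance read at 490 nm. IC50 fitted by a four-parameter log dose-response equation.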

Cricetinae gen. sp. [5] = assay: Percent suppression of parasitaemia was measured in vivo against Visceral Leishmania donovani in hamsters at 13 mg/kg of dosage level.; assay type: functional, Cricetulus griseus; how it was run: as §1
Cricetinae gen. sp. [6] = assay: % suppression of parasitaemia was measured in vivo against Visceral Leishmania donovani in hamsters at 208 mg/kg of dosage level.; assay type: functional, Cricetulus griseus
Cricetinae gen. sp. [7] = assay: % suppression of parasitaemia was measured in vivo against Visceral Leishmania donovani in hamsters at 52 mg/kg of dosage level.; assay type: functional, Cricetulus griseus
Leishmania donovani [8] = assay: Compound was evaluated in vitro against Leishmania donovani parasite; assay type: functional, organism-based
How it was run: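 Axenic amastigote-like L. donovani (MHOM/SD/62/1S-CL2D), seeded at 10^6 cells/mL with or without drug, DMSO ≤1.25% (v/v), 72 h at 37 °C, 5% CO2. Tetrazolium-type dehydrogenase reagent added, further 8–12 h, absorbance at 490 nm; IC50 from four-parameter log dose-response fit.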

Row | Compound | logP [3] | IC50 (Leishmania donovani [4]) [µM] | further results
1 | MEGLUMINE ANTIMONATE |  |  | Suppression (Cricetinae gen. sp. [1]; Cricetulus griseus): 73%; Suppression (Cricetinae gen. sp. [2]; Cricetulus griseus): 27%
2 | CN1CCN(S(=O)(=O)c2cc(C(F)(F)F)ccc2F)CC1 | 2.61 | 199 | 
3 | O=[N+]([O-])c1cc(C(F)(F)F)cc([N+](=O)[O-])c1Cl [CHLORALIN] | 3.43 |  | Suppression (Cricetinae gen. sp. [6]): 32%; Suppression (Cricetinae gen. sp. [7]): 21%; IC50 (Leishmania donovani [8]): 1300 nM
4 | O=S(=O)(c1cc(C(F)(F)F)ccc1F)N1CCN(c2ccccn2)CC1 | 2.91 | > 450 | 
5 | CNS(=O)(=O)c1cc(C(F)(F)F)ccc1Cl | 2.63 | > 450 | 
6 | NS(=O)(=O)c1cc(C(F)(F)F)ccc1F | 1.68 | > 450 | 
7 | CNS(=O)(=O)c1cc(C(F)(F)F)ccc1F | 2.08 | > 450 | 
8 | CCN(CC)CCNS(=O)(=O)c1cc(C(F)(F)F)ccc1Cl | 3.85 | > 450 | 
9 | CCN(CC)CCNS(=O)(=O)c1cc(C(F)(F)F)ccc1F | 3.3 | > 450 | 

The next lines start with results.

Row | logP [3] | IC50 (Leishmania donovani [4]) [µM] | Compound | further results
10 | 3.16 | 321 | CN1CCN(S(=O)(=O)c2cc(C(F)(F)F)ccc2Cl)CC1 | 
11 | 3.57 | 23 | O=S(=O)(c1cc(C(F)(F)F)ccc1N1CCCC1)N1CCCC1 | Suppression (Cricetinae gen. sp. [5]): 16%; Suppression (Cricetinae gen. sp. [1]): 30%; Suppression (Cricetinae gen. sp. [2]): 29%
12 | 3.44 | 115 | O=S(=O)(c1cc(C(F)(F)F)ccc1Cl)N1CCCC1 | 
13 | 4.57 | 56 | O=S(=O)(c1cc(C(F)(F)F)ccc1Cl)N1CCCCCC1 | 
14 | 3.47 | 418 | O=S(=O)(c1cc(C(F)(F)F)ccc1F)N1CCCCC1 | 
15 | 2.9 | > 450 | O=S(=O)(c1cc(C(F)(F)F)ccc1F)N1CCCC1 | 
16 | 4.03 | 108 | O=S(=O)(c1cc(C(F)(F)F)ccc1F)N1CCCCCC1 | Suppression (Cricetinae gen. sp. [5]): 11%; Suppression (Cricetinae gen. sp. [1]): 19%; Suppression (Cricetinae gen. sp. [2]): 13%
17 | 1.98 | > 450 | NS(=O)(=O)c1cc(C(F)(F)F)ccc1Cl | 
18 | 4.01 | 110 | O=S(=O)(c1cc(C(F)(F)F)ccc1Cl)N1CCCCC1 | 
19 | 3.45 | 44 | O=S(=O)(c1cc(C(F)(F)F)ccc1Cl)N1CCN(c2ccccn2)CC1 | 
